Screening data (PubChem)
CHRM1 agonist: human M1 muscarinic receptor agonists, primary screen, Fluo-8 calcium fluorescence, CHO-K1 cells, HTS | CHO-K1 hM1, agonist mode; 0% DMSO, 100% acetylcholine EC100 | activation, % at 3 µM | actives 0.33% (n = 360,000);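 active = activation above the run's mean compound activation plus 3 SD, cut at about 16% in these data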;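 also: peak over basal fluorescence ratio within a 140 s kinetic read after compound addition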
TAAR1 ag: human TAAR1 agonists, primary screen, Fluo-8 calcium fluorescence, CHO RD-HGA16 cells. vehicle wells 0%, saturating PEA agonist 100%. activation, % at 3 µM. Trace amine-associated receptor 1 (Homo sapiens), Q96RJ0. actives 0.99% (n = 360,000). AID 624467, 2012;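 active = activation above the mean activation of all test compounds in the run plus 3 SD, cut at about 38% in these data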
Target sequence (Q96RJ0 whole entry, looked up): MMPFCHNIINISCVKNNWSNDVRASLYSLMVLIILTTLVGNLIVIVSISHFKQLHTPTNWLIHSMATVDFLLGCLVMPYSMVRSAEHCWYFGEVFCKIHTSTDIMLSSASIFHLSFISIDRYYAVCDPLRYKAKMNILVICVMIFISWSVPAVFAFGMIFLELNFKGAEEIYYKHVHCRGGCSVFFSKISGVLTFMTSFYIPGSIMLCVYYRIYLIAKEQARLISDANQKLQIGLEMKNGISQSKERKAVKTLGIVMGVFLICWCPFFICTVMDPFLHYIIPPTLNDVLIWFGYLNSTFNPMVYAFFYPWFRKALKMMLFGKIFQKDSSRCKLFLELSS
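System: CHO-derived RD-HGA16 cells with stable Gα16 and human TAAR1. Times: 17-24 h plating, Fluo-8 75 min 37 °C, 30 min RT. Measured by: calcium-sensitive Fluo-8 signal, excitation 470-495, emission 515-575 nm. Read-out basis: % activation relative to PEA EC100 response. Control set: DMSO and PEA EC100. Repeats: no replicates (n 1).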
CHRM1 PAM: human M1 muscarinic receptor positive allosteric modulators, primary screen, CHO-K1 cells, Fluo-8 calcium fluorescence, 1536-well; AID 588819, 2011; actives 0.088% (n = 360,000); activation, % at 3 µM; Muscarinic acetylcholine receptor M1 (Homo sapiens), P11229; CHO-K1 hM1, ACh EC20; 0% = ACh EC20, 100% = maximal ACh; in the data active = activation above about 19%, passing the limit was not always enough
TAAR1 antagonist: human TAAR1 antagonists, primary screen, Fluo-8 calcium fluorescence, CHO RD-HGA16 cells. AID 624466, 2012. inhibition, % at 3 µM. Trace amine-associated receptor 1 (Homo sapiens), Q96RJ0. antagonist. actives 1.5% (n = 360,000);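 active = inhibition above a per-plate cutoff, the mean inhibition of test compounds on that plate plus 3 SD, cut at about 49% in these data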
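test system = CHO RD-HGA16 cells bearing hTAAR1 | replication = singlicate | controls = DMSO-only wells and EC80 β-PEA-stimulated wells | reagent = EC80 β-phenethylamine stimulus | read-out basis = percent inhibition of PEA-evoked calcium signal, max/basal emission ratio | schedule = seeding 17-24 h prior, 75-min 37 °C, 30-min RT dye loading | signal = kinetic Fluo-8 calcium fluorescence measurement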
CHRM1 antagonist: human M1 muscarinic receptor antagonists, primary screen, CHO-K1 cells, Fluo-8 calcium fluorescence, 1536-well; Muscarinic acetylcholine receptor M1 (Homo sapiens), P11229; actives 1.3% (n = 360,000); inhibition, % at 3 µM; CHO-K1 hM1, ACh EC80 antagonist;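 active = percent inhibition above its own plate's cutoff, namely the mean of that plate's compound wells plus 3 SD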;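 also: peak over basal fluorescence ratio during 140 s after agonist addition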
TAAR1 nonsel count: nonselective antagonists in TAAR1 counter-screen cells, counter-screen for hTAAR1 antagonist project, cell-based, fluorescence, calcium; inhibition, % at 3 µM; shares compounds with TAAR1 antagonist; counterscreen cell line, antagonist mode; AID 651780, 2012; actives 77% (n = 2,400); in the data active = inhibition above about 22%;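 also: CHO-Ga16 host cells stimulated with ATP at an EC80 level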
TAAR1 ant conf: human TAAR1 antagonists, retest of hits, confirmation, cell-based, fluorescence; TAAR1-expressing cells, fluorescence antagonist read-out; inhibition, % at 3 µM; AID 651785, 2012; shares compounds with TAAR1 antagonist; actives 40% (n = 2,400); in the data active = inhibition above about 49%;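 also: CHO-Ga16 host cells challenged with agonist PEA near its EC80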
Ga16 ag counter: calcium activation in Ga16-expressing cells, counter-screen for TAAR1 antagonist project, cell-based, fluorescence; shares compounds with TAAR1 antagonist; actives 18% (n = 2,400); activation, % at 3 µM; AID 651953, 2012; agonist counterscreen; in the data active = activation above about 12%
TAAR1 ag count: TAAR1 activation by candidate antagonists – cell-based, fluorescence, counter-screen for TAAR1 antagonist project | actives 2% (n = 2,400) | hTAAR1 cell line, agonist mode | activation, % at 3 µM | shares compounds with TAAR1 antagonist; in the data active = activation above about 37%;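 also: CHO cells stably expressing TAAR1 with calcium dye readout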
Each line names hits and unclear results; the compound was inactive in the other large screens (follow-up assays come after a bar, where shown). Hits are enriched below; roughly 3.4% of the tested compounds scored in any of these assays.

COc1ccc(CC(N)c2csc(NC(=O)c3ccccc3)n2)cc1 (stereo unspecified)	none
COCC(=O)N(C)[C@H]1C[C@H]2c3[nH]c4c(-c5ccccc5)cccc4c3CCN2C(=O)[C@H]1[C@H](C)O	none (no result: CHRM1 agonist, CHRM1 PAM, CHRM1 antagonist)
CC(=O)N1CCN(Cc2nc3cc(NC(=O)Cn4nc(C)c5ccccc5c4=O)ccc3n2C)CC1	none
CC1CCc2c(sc3nc(C4CC4)nc(N4CCN(C(=O)c5ccco5)CC4)c23)C1 (stereo unspecified)	TAAR1 antagonist 58 | TAAR1 nonsel count inactive | TAAR1 ant conf inactive | Ga16 ag counter inactive | TAAR1 ag count inactive
CCCCc1c(-c2cccc(Cl)c2)ncn1CCc1ccccc1OC	none (no result: CHRM1 agonist, CHRM1 PAM, CHRM1 antagonist)
CCc1ccc(CNC(=O)c2cc3c(C)nc4ccccc4c3o2)cc1	none
CCc1cc2c(nc1CC)CCCN2S(=O)(=O)c1c(C)noc1C	none (no result: CHRM1 agonist, CHRM1 PAM, CHRM1 antagonist)
O=C(NCc1ccccc1)C1=C[C@@H](c2coc3ccccc3c2=O)C[C@@H](OCc2ccc(CO)cc2)O1	TAAR1 antagonist 52 | TAAR1 nonsel count inactive | TAAR1 ant conf inactive | Ga16 ag counter inactive | TAAR1 ag count inactive
COc1ccccc1-c1cc(NC(C)=O)c2ncc(-c3ccccc3)n2c1	TAAR1 antagonist 56 | TAAR1 nonsel count 24 | TAAR1 ant conf inactive | Ga16 ag counter 21 | TAAR1 ag count inactive
COc1ccc([C@H]2CC(=O)C=C(c3ccc(CNC(=O)OC(C)(C)C)cc3)C2)cc1	TAAR1 antagonist 83, CHRM1 antagonist 34 | TAAR1 nonsel count 47 | TAAR1 ant conf 68 | Ga16 ag counter 12 | TAAR1 ag count inactive
O=C(NCCCCc1ccccc1)c1cccc(NC(=O)C2CCCCC2)c1	TAAR1 antagonist 61 | TAAR1 nonsel count 30 | TAAR1 ant conf inactive | Ga16 ag counter inactive | TAAR1 ag count inactive
CCNC(=O)c1ccccc1NC(=O)c1cccc(S(=O)(=O)N2CCC(C)CC2)c1	TAAR1 antagonist 59 | TAAR1 nonsel count 33 | TAAR1 ant conf inactive | Ga16 ag counter inactive | TAAR1 ag count inactive
COc1ccc(-c2csc3ncnc(N4CCN(c5ccccc5OC)CC4)c23)cc1	TAAR1 antagonist 62 | TAAR1 nonsel count 27 | TAAR1 ant conf inactive | Ga16 ag counter inactive | TAAR1 ag count inactive
O=C(c1cc(-c2cccs2)nn1-c1ccccc1)N1CCN(S(=O)(=O)c2ccccc2)CC1	TAAR1 antagonist 68, CHRM1 antagonist 28 | TAAR1 nonsel count 30 | TAAR1 ant conf 52 | Ga16 ag counter inactive | TAAR1 ag count inactive
CCSC1=C(C#N)C(c2ccccc2Cl)C(C(=O)c2cccs2)C(O)(C(F)(F)F)N1 (stereo unspecified)	none
Cc1cccc(OCC(=O)Nc2cccc(C(=O)NCC(C)C)c2)c1	TAAR1 antagonist 70 | TAAR1 nonsel count inactive | TAAR1 ant conf inactive | Ga16 ag counter inactive | TAAR1 ag count inactive
CN1OC[C@@H]2CN(C(=O)C3CCCCC3)[C@H](c3ccc(N4CCCCC4)cc3)C[C@@H]21	none (no result: CHRM1 agonist, CHRM1 PAM, CHRM1 antagonist)
COC(=O)[C@@]1(Cc2ccc(F)cc2)[C@H]2c3cc(C(=O)N(C)C)n(CCc4ccccn4)c3C[C@H]2CN1C(=O)c1ccccc1	none (no result: CHRM1 agonist, CHRM1 PAM, CHRM1 antagonist)
CC(=O)c1ccc(NC(=O)N2CCc3ccccc3C2)cc1	none
COc1cccc(C2C(C(=O)OC(C)C)=C(C)N=c3s/c(=C\c4ccc(C(=O)O)cc4)c(=O)n32)c1 (stereo unspecified)	TAAR1 antagonist 60 | TAAR1 nonsel count 34 | TAAR1 ant conf 53 | Ga16 ag counter 17 | TAAR1 ag count inactive
COc1ccc(-c2coc3c(C(=O)NCc4ccc(F)c(F)c4)cccc23)c(C)c1	none
O=C(Nc1cccc(S(=O)(=O)N2CCCCCC2)c1)c1ccc(Cl)nc1	TAAR1 antagonist 54 | TAAR1 nonsel count 27 | TAAR1 ant conf inactive | Ga16 ag counter inactive | TAAR1 ag count inactive
COc1ccccc1CCn1cnc(-c2cccc(Cl)c2)c1CC(C)C	TAAR1 antagonist 51.2 (no result: CHRM1 agonist, CHRM1 PAM, CHRM1 antagonist) | TAAR1 nonsel count 32.6 | TAAR1 ant conf 52.0 | Ga16 ag counter inactive | TAAR1 ag count 38.0
CC1=C(CC[C@@H](C)CO)OC2CC3C4CCC5CC(O)CCC5(C)C4CC(=O)C3(C)C12 (stereo partly specified)	TAAR1 antagonist 76 | TAAR1 nonsel count 29 | TAAR1 ant conf 52 | Ga16 ag counter inactive | TAAR1 ag count inactive
O=C(NCc1ccccc1Cl)C1CCCN(c2ncnc3c2nc2n3CCCCC2)C1 (stereo unspecified)	none
CC(=O)Nc1cc(-c2ccccc2F)cn2c(-c3ccccc3)cnc12	TAAR1 antagonist 68 | TAAR1 nonsel count 28 | TAAR1 ant conf inactive | Ga16 ag counter inactive | TAAR1 ag count inactive
Cc1c(-n2cc(C(=O)c3cc(F)ccc3O)cc(C#N)c2=O)c(=O)n(-c2ccccc2)n1C	none
C=CCSc1nc(C)c(CC=C)c(=O)[nH]1	none
Cc1nn(-c2ccccc2)c(C)c1C(=O)OCC(=O)N1c2ccccc2NC(=O)C1(C)C	TAAR1 antagonist 71, CHRM1 antagonist 33 | TAAR1 nonsel count 40 | TAAR1 ant conf 53 | Ga16 ag counter inactive | TAAR1 ag count inactive
COCc1cc(N2CCNC[C@@H]2C)ccc1N1C[C@@H](C)O[C@@H](C)C1	none (no result: CHRM1 agonist, CHRM1 PAM, CHRM1 antagonist)
O=C(Nc1cccc(-c2nc3ccccc3o2)c1)c1ccc(N2C(=O)C3C4C=CC(C4)C3C2=O)cc1 (stereo unspecified)	TAAR1 antagonist 63.4, CHRM1 antagonist 37.0 | TAAR1 nonsel count 38.8 | TAAR1 ant conf 57.9 | Ga16 ag counter inactive | TAAR1 ag count inactive
CC(=O)N1CCc2cc(NC(=O)C3(C)CCN3CCc3ccccc3)ccc21 (stereo unspecified)	none
CC(C)CCN1CCN=C1Nc1ccccc1	TAAR1 antagonist 108 | TAAR1 nonsel count inactive | TAAR1 ant conf inactive | Ga16 ag counter inactive | TAAR1 ag count inactive
